Dynein cargo inh: blocks dynein driven cargo transport along microtubules | 3617.4 mouse cells, GR-EGFP nuclear translocation imaging; test concentration mostly 20 µM; stimulated with dexamethasone, 1 µM; hits give low values | z-score, hits read low | 220,000 tested, 0.47% active;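 active = plate z-score of nuclear minus cytoplasmic receptor signal below a set negative limit, without overly bright fluorescence or cell loss, cut at about -3.5 in these data, passing the limit was not always enough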;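 also: z-score of nuclear minus cytoplasmic ring GR-EGFP intensity difference per well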
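medium = tetracycline-free induction medium containing charcoal-stripped FBS | also added = 1.0 µM final dexamethasone stimulus | schedule = 48 h induction, 1 h compound, 30 min dex at 37 °C | technique = fixed, Hoechst-stained cells imaged at 10x for EGFP | measure = GR-EGFP nuclear translocation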
CHOP inhibitor: blocks CHOP induction under ER stress; CHO-K1 CHOP-promoter luciferase, tunicamycin-induced, 15-18 h; inhibition, % at 10 µM; 220,000 tested, 3.8% active;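 active = compounds that reduced the stress-induced luciferase reporter signal by more than about 70% of percent inhibition, limit read from the data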
L major viab: reduces viability of Leishmania major promastigotes; inhibition, % at 10 µM; 200,000 tested, 9% active; resazurin fluorescence viability; in the data active = inhibition above about 50%;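 also: promastigotes grown with compound for 44 hours at 28 °C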
Autophagy HCS: autophagy modulation, high-content screen. MEF GFP-LC3 puncta imaging; test concentration mostly 10 µM. calls only at 10 µM (by protocol). 190,000 tested, 0.98% active;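 active = percentage of spot-positive cells more than 3 SD above its plate mean, without a fluorescence outlier flag or 80% toxicity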
MT stabilizer: microtubule stabilization, imaging screen. 200,000 tested, 0.83% active. % tubulin-high responders, % at 10 µM. HeLa tubulin immunostaining HCS, 24 h; share of cells brighter than vehicle mean+2SD. AID 2205;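 active = plate Z-score above 3 for both tubulin-high and condensed-nucleus cell shares, with cell loss under 80%, at 10 µM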;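 also: anti alpha tubulin signal scored within the nucleus-defined area of each cell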
b-catenin transl: modulators of beta-catenin nuclear translocation | HeLa beta-catenin nuclear translocation, immunofluorescence imaging | nuclear translocation activity, % at 5 µM | 190,000 tested, 0.3% active | AID 1665;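 active = nuclear translocation activity above 50% at 5 µM, with a well cell count of 50 or more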;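 also: per-cell ratio of nuclear to cytoplasmic median beta-catenin stain intensity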
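Technique: fluorescence imaging of beta-catenin antibody stain plus DAPI / Material: human HeLa cell line / Incubation: compound treatment 24 h, 37°C, 5% CO2 / Read-out basis: % activation of per-cell nuclear versus cytoplasmic median beta-catenin signal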
A number is an active result; 0 = inactive; - = no result given; + = active, no number. Sampled rows, rich in hits. Any-hit rate of the full collection: about 12%.

SMILES	Dynein cargo inh	CHOP inhibitor	L major viab	Autophagy HCS	MT stabilizer	b-catenin transl
COc1ccc(N2CCN(C(=O)CN(C)S(=O)(=O)c3cc(C)ccc3OC)CC2)cc1	0	0	0	0	0	0
OC(COCc1ccc2c(c1)OCO2)CN1CCN(Cc2ccccc2)CC1 (stereo unspecified)	0	0	89	0	0	0
O=C1CC(c2cccc(Cl)c2)Cc2nc(N3CCN(c4ccccc4)CC3)ncc21 (stereo unspecified)	0	0	0	0	0	0
CCOC(=O)c1ccc(NC(=S)N(CCCN2CCCC(C)C2)Cc2cccs2)cc1 (stereo unspecified)	0	0	97	0	0	0
Cc1nn(C(C)C)c(C)c1CN1CCCC(C(=O)c2cccc(OC(C)C)c2)C1 (stereo unspecified)	0	0	0	0	0	0
CCCCN(C(=O)c1ccco1)c1nnc(-c2cc(OC)c(OC)c(OC)c2)s1	0	72.6	0	0	0	0
Cc1cccc(-n2c(=S)[nH]c3c(oc4ccccc43)c2=O)c1	0	0	58	0	0	0
C=CCCCCCCCC(=O)OC	0	0	0	0	0	0
CN1CCCN(Cc2ccc(Cl)cc2Cl)CC1	0	0	98	0	0	0
O=C(COc1ccc(Cl)cc1)Nc1ccc(C(=O)NCc2cccnc2)cc1	0	0	0	0	0	-
O=C(Nc1cnn(Cc2ccc(Cl)c(Cl)c2)c1)C12CC3CC(CC(C3)C1)C2	0	0	0	0	0	0
O=[N+]([O-])c1cncc([N+](=O)[O-])c1Nc1ccccc1Cl	0	0	80	0	0	0
O=C(NC1CC(=O)c2sccc21)c1ccc(Cl)cc1Cl (stereo unspecified)	0	0	0	0	0	0
CCOC(=O)c1c(NC(=O)CCN2CCOCC2)sc2c1CC(C)(C)OC2	0	0	0	0	0	0
O=C(O)c1cccc(COc2ccc3c(c2)CCC3)c1	0	93	-	-	-	0
COc1ccccc1/C(O)=C(\C#N)c1nc2ccccc2[nH]1	0	0	0	0	0	0
CN(C)CCCN1c2ccccc2Sc2ccccc21	0	0	0	0	0	-
CC(=O)NCCOC(=O)Nc1sc(=S)n(C)c1C	0	0	0	0	0	0
CC(C)(C)c1ccc(C(=O)NC(=S)Nc2nc3c(s2)CCCC3)cc1	0	0	67	0	0	-
CC(C)n1c(O)c(N=Nc2ccc(Cl)c(C(=O)O)c2)c2ccccc21	0	0	-	-	-	0
Cc1ccc(-c2nc3ccc(C(=O)O)cc3nc2-c2ccc(C)cc2)cc1	0	0	0	0	0	0
CCc1nnc(NC(=O)C2=CCN(S(=O)(=O)c3ccc(F)cc3)CC2)s1	0	0	-	-	-	0
C/C(=N\NC(=S)Nc1cccc(C)c1)c1cc2ccccc2o1	0	0	90	0	0	0
Clc1ccc(-c2nnc(-c3ccccc3)c(N3CCSCC3)n2)cc1	0	0	0	0	0	0
N#CC1=C(N)Oc2ccc3ccc(O)cc3c2C1c1cccnc1 (stereo unspecified)	0	0	0	0	0	0
SMILES	Dynein cargo inh	CHOP inhibitor	L major viab	Autophagy HCS	MT stabilizer	b-catenin transl
c1ccc(CCn2nnnc2C(c2cccnc2)N2CCN(c3nc4ccccc4s3)CC2)cc1 (stereo unspecified)	0	0	100.4	0	0	0
COc1ccc(NC(=O)/C=C/c2ccccc2[N+](=O)[O-])c(OC)c1	0	0	0	0	0	0
Cc1ccc(NC(NC(=O)c2cccs2)C(Cl)(Cl)Cl)cc1C (stereo unspecified)	0	80.0	0	0	0	0
Cn1c(-c2cnn(-c3ccccc3)c2-n2cccc2)n[nH]c1=S	0	0	0	0	0	0
COc1ccc(-c2cc(C(=O)Nc3ccccc3N3CCOCC3)c3ccccc3n2)cc1OC	0	0	64	0	0	0
CC1CCCC(NC(=O)C2CCN(S(=O)(=O)N3CCCCC3)CC2)C1C (stereo unspecified)	0	0	0	0	0	0
CCCCNC(=S)N=Nc1c(O)n(Cc2ccccc2)c2ccccc12	0	0	0	0	0	0
CC(=O)N1CCc2cc(S(=O)(=O)N3c4ccccc4CC3C)ccc21 (stereo unspecified)	0	0	0	+	0	0
CCc1cccc(N(C(=O)c2csnn2)C(C(=O)NC(C)(C)C)c2ccccn2)c1 (stereo unspecified)	0	0	0	0	0	0
CCCCCNCc1cccc(Br)c1	0	0	74.5	0	0	0
CN(C)S(=O)(=O)c1ccc(S(=O)(=O)NC2CCOC(C)(C)C2)cc1 (stereo unspecified)	0	0	0	0	0	0
N#Cc1c(NCCCO)nc(NCc2ccccc2)c2c1CCN(Cc1ccccc1)C2	0	88	59	0	0	0
Cc1ccc(OCC(=O)NCCN2CCCC2)cc1	0	0	0	0	0	-
Fc1cccc(NC(=S)N2CCCCC2)c1	0	0	0	0	0	0
CCOC(=O)c1cc(C(=O)OCC)c2cc(Br)ccc2n1	0	88	0	0	0	-
CC(NC(=O)CCCOc1ccc(Cl)cc1)c1ccccc1 (stereo unspecified)	0	0	0	0	0	0
O=c1c2c3c(sc2n(CCN2CCCCC2)c(=O)n1Cc1ccco1)CCCCC3	0	0	99	0	0	-
Cc1cccc(C(=O)NC(=S)N2CCc3ccccc3C2)c1	0	0	0	0	0	0
COc1cccc(/C=N/NC(=O)CN2CC(c3ccccc3)CC2=O)c1O (stereo unspecified)	0	0	0	0	0	0
CCCCNC(=S)N(C)/N=C/c1c(F)c(F)c(F)c(F)c1F	0	0	0	0	0	-
Nc1ccccc1NC1CCCCC1	0	0	54	0	0	0
CCOc1ccc(-c2nn(-c3ccccc3)cc2/C=C(\C#N)S(=O)(=O)c2ccccc2)cc1C	0	0	64.0	0	0	0
Cc1ccc(-c2cc(C(=O)Nc3ccc(S(=O)(=O)N4CC(C)OC(C)C4)cc3)[nH]n2)c(O)c1 (stereo unspecified)	0	0	-	-	-	0
O=c1c(C(c2ccccc2)c2c(O)nc3n(c2=O)CCS3)c(O)nc2n1CCS2	0	0	0	0	0	0
CS(=O)(=O)c1ccc2nc(NC(=O)Nc3cccc(Cl)c3)sc2c1	0	92	0	0	0	-
O=C(c1ccccc1OCc1ccccc1Br)N1CCN(c2ncccn2)CC1	0	0	68	0	0	0
CCC(C)Nc1nc2c(c(=O)n(C)c(=O)n2C)n1Cc1ccc(Cl)cc1 (stereo unspecified)	0	0	-	-	-	0

Screening data deposited in PubChem BioAssay by several laboratories.
